Rows were chosen to be rich in hits. Some 0.99% of all compounds tested hit in one or more screens of this group.
GSK3B inh: blocks human GSK3beta kinase activity; GST-GSK3beta kinase, ADP-Glo luminescence, 60 min; stronger effect = lower value; AID 2097; hit rate 0.038% among 300,000; activity score (negative = inhibition), % at 10 µM;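 active = more than half of replicate wells score below -50%, meaning over 50% inhibition versus plate controls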;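 note: 0% = median DMSO wells and -100% = median GW8510 positive control wells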
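test system = GST-tagged human GSK3beta kinase, cell-free | reagent = 25 µM ATP with peptide substrate | dosing = one dose of 10 µM per compound | schedule = 60 min reaction, RT | detection = luminescent ADP-Glo measurement of ADP formed | control set = DMSO neutral wells and GW8510 at 20 µM as positive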
GSK3 alpha inh: blocks human GSK-3 alpha kinase; hit rate 0.1% among 320,000; P49840; inhibition, % at 10 µM; ADP-Glo luminescence, 60 min; AID 2650;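 active = more than half of replicates show inhibition above 20%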;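 note: GST-tagged GSK-3 alpha with peptide substrate and 25 µM ATP; 0% = DMSO neutral wells and 100% = GW8510 positive control wells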
Arrestin-AP2 inh: inhibitors of human beta-arrestin and AP2 interaction; FITC-arrestin peptide / GST-AP2 beads, flow cytometry; AP2 beta2 appendage carries R879A mutation; inhibition, % at 10 µM; hit rate 0.31% among 340,000; AID 504490;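 active = inhibition above a set limit, near 3 SD of compounds lacking own fluorescence, cut at about 54% in these data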;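 note: plate controls were DMSO wells for no effect and 5 µM unlabelled arrestin peptide for full effect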
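Material – AP2 appendage R879A on GSH beads · Buffer or medium – PBS with 0.05% Tween 20 and 0.1% BSA · Probe or stimulus – fluorescein-tagged arrestin peptide at 50 nM final · Incubation – compound with beads 12 min RT, then probe 1 h RT · Detection – high-throughput flow cytometry of beads, ex 488, em 535 nm · Evaluation – percent response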
STK33 kinase inh: inhibitors of human STK33 kinase | Q9BYT3 | purified STK33, MBP phosphorylation, ADP-Glo luminescence | inhibition, % at 10 µM | hit rate 0.073% among 320,000 | AID 2661;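 active = inhibition at or above 25%, using the most active replicate where run in duplicate; inactive = inhibition below 25%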
Target sequence (Q9BYT3 whole entry, looked up): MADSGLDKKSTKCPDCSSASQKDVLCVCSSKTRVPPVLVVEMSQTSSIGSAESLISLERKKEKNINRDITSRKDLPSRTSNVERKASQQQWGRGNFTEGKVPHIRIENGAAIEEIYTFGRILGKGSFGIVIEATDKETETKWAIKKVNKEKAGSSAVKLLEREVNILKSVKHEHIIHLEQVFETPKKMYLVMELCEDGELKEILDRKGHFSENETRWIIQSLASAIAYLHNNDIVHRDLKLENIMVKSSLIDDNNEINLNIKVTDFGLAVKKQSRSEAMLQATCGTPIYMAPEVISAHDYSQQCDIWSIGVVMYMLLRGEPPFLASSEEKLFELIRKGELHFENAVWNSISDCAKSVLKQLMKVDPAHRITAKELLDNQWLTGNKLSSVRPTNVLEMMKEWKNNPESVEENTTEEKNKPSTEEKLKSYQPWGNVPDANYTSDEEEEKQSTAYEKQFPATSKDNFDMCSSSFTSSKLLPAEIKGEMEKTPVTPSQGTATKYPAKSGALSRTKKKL
Dyrk1A ADPGlo: Dyrk1A (rat) kinase inhibition; hit rate 0.43% among 310,000; ADP-Glo luminescence, NFATc1 peptide; AID 504441; inhibition, % at 12.5 µM; in the data active = inhibition above about 50%;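 note: plate controls were vehicle with enzyme for no effect and no enzyme for full effect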
Rin1-Abl PPI inh: human Rin1-Abl interaction inhibition | inhibition, % at 7.35 µM | AID 588664 | TR-FRET Rin1/Abl binding, biochemical | hit rate 0.4% among 360,000; in the data active = inhibition above about 5%, passing the limit was not always enough
Active calls of the source: *; . = not tested or not shown; ! = not confirmed by another sample.

SMILES	GSK3B inh	GSK3 alpha inh	Arrestin-AP2 inh	STK33 kinase inh	Dyrk1A ADPGlo	Rin1-Abl PPI inh
O=c1oc(Cc2ccccc2)nc2ccccc12	-2	-5	6	1	0	3
Clc1ccc(-c2nc3ncccn3c2Nc2ccc3c(c2)OCO3)cc1	5	-1	21	0	3	2
CCCCCCCCCCCCCCCCn1cc[n+](C)c1	-18	24	30	27*!	0	-3
COc1ccc(S(=O)(=O)N2CCCC2CNC(=O)C(=O)NCc2ccc3c(c2)OCO3)cc1 (configuration not stated)	-2	0	-20	-1	-3	5
Nc1nc(NCCCN2CCOCC2)nc(Nc2ccc(F)cc2)c1[N+](=O)[O-]	12	51*	1	0	10	-4
O=C1C(Cc2ccccc2)Nc2ncnc(N3CCN(c4ccccc4)CC3)c2N1Cc1ccc(Cl)cc1 (configuration not stated)	0	-3	4	0	5	-2
Cc1ccc(S(=O)(=O)NC(CC(C)C)C(=O)NCCCn2nc(C)cc2C)cc1 (configuration not stated)	.	17	-3	1	0	-1
O=c1[nH]c(-c2ccccc2)ncc1Oc1ccccc1	5	-4	41	-1	.	-2
Nc1c(CO)nnn1-c1ccccc1	-21	50*	-16	1	6	0
Cc1ccc(N(CC(O)CN2CCCCC2)S(=O)(=O)c2ccccc2)cc1 (configuration not stated)	1	94*	-13	-2	-2	3
Cc1cc(O)ccc1NS(=O)(=O)c1ccc2c3c(cccc13)C(=O)N2	-5	14	18	41*	36	1
C#CCOCCOCCOCCNc1nc(N2CCN(C(=O)CCCCCCCCCCNC(=O)[C@@H](CCSC)n3cc(CCO)nn3)CC2)nc(N2CCN(C(=O)CCCCCCCCCCNC(=O)[C@H]([C@@H](C)CC)n3cc(CCCCN=C(N)N)nn3)CC2)n1	.	0	-7	10	-6	24*
CCOC(=O)C1=C(COC(=O)/C=C/c2ccc(OC)c(OC)c2)NC(=O)NC1C (configuration not stated)	-5	0	7	0	10	-1
C#CCOCCOCCOCCNc1nc(N2CCN(C(=O)CCCCCCCCCCNC(=O)[C@H](CCC(=O)O)n3cc(CCCCCN)nn3)CC2)nc(N2CCN(C(=O)CCCCCCCCCCNC(=O)[C@@H]([C@H](C)O)n3cc(C)nn3)CC2)n1	.	-23	25	1	9	7
Cc1ccc(CNc2ncnc3ccc(-c4ccc(CO)o4)cc23)o1	.	.	.	.	.	-2
CCOc1cccc(-c2c(C(=O)N/N=C(\C)c3ccncc3)nnn2-c2nonc2N)c1	-20	69*	26	0	0	2
COc1ccccc1C(=O)Nc1c(C(=O)N(CCN(C)C)Cc2ccco2)oc2ccccc12	-1	.	3	0	8	1
O=C(O)c1ccc(S(=O)(=O)/N=C2\C=C(Nc3ccccc3F)C(=O)c3ccccc32)cc1	-12	20	-3	19	57*	3
COc1c(-c2ccc(O)c(O)c2)oc2cc(O)cc(O)c2c1=O	1	90*	2	18	85*	0
CCC(C)[C@H](NC(=O)N1CC(=O)Nc2ccccc21)C(=O)N[C@@H](C(=O)O)c1ccccc1 (some centres not stated)	-3	.	45	0	-3	0
Cc1cc(O)c(C=O)c2c1C(=O)Oc1c(CO)c(O)c3c(c1O2)C(O)OC3=O (configuration not stated)	.	6	4	57*	51*	4
O=C(Nc1ccc(Cl)cc1)NC1CCCCC1Cc1ccco1 (configuration not stated)	1	5	-2	1	0	0
N#C/C(=N\Nc1ccccc1Cl)C(=O)c1ccccc1	0	-2	21	0	-7	0
Cc1cccc(/C(N)=N/OC(=O)c2ccc3c(c2)OCO3)c1	-25	35	20	32*	23	-2
COC(=O)c1ccc(COc2ccccc2/C=C/C(=O)c2ccc(OCC(=O)O)cc2)cc1	-8	-2	-16	50*	-2	-1
SMILES	GSK3B inh	GSK3 alpha inh	Arrestin-AP2 inh	STK33 kinase inh	Dyrk1A ADPGlo	Rin1-Abl PPI inh
Cc1ccc(C(=O)Nc2ccc3ccccc3n2)cc1	3	-2	13	1	21	0
Brc1cccc(CSc2nnc(-c3ccncc3)o2)c1	-70*	59*	6	2	26	2
COC(=O)CC(NC(=S)NC(=O)c1ccccc1)c1ccc(Br)cc1 (configuration not stated)	-2	0	-2	-2	0	0
Nc1c(C(=O)NCc2ccco2)c2nc3ccccc3nc2n1CCc1ccc(F)cc1	-1	14	21	0	-4	15*
Cc1cn(C2OC(CC(=O)Oc3ccccc3)C(O)C2O)c(=O)[nH]c1=O (configuration not stated)	-25	52*	3	0	-7	-1
O=C(NCc1nnc2c(C(F)(F)F)cc(Cl)cn12)C1CCCC1	0	-3	-1	-1	1	1
O=C(Nc1cc(S(=O)(=O)N2CCCCC2)ccc1N1CCOCC1)c1cc(=O)[nH]c2ccccc12	-3	0	-3	-1	-3	-1
CC1CCCCN1CCNC(=O)c1cc2c(=O)n(C)c3ccccc3c2n1C (configuration not stated)	0	0	30	4	50*	-1
Cc1cc(C)cc(NC(=S)Nc2ccc3cn[nH]c3c2)c1	-4	.	3	.	48	3
CC(=O)Nc1ccc(NC(=O)c2ccc([N+](=O)[O-])cc2Cl)cc1	2	10	22	3	-1	4
COC(=O)c1ccc(=O)c2nc3/c(=C/O)c(O)cc(=O)c3[nH]c12	.	1	25	0	5	38*
O=C(O[C@@H]1OC2COC(=O)c3cc(O)c(O)c(O)c3-c3c(cc(O)c(O)c3O)C(=O)O[C@@H]([C@H]1O)[C@@H]2O)c1cc(O)c(O)c(O)c1	2	6	23	1	41	69*
COc1cccc(NC(=O)CN(C)C(=O)c2ccc3c(c2)C(=O)N(CCC(C)C)C3=O)c1	.	1	41	0	-4	6
N#C/C(=N\Nc1c(Cl)cccc1Cl)C(=O)NN	-24	75*	-3	14	5	-8
Nc1nc(NCCCN2CCOCC2)nc(Nc2cccc(F)c2)c1[N+](=O)[O-]	-71*	57*	33	-3	38	-4
C#CCOCCOCCOCCNc1nc(N2CCN(C(=O)CCCCCCCCCCNC(=O)[C@H](CCCCN)n3cc(CCO)nn3)CC2)nc(N2CCN(C(=O)CCCCCCCCCCNC(=O)[C@@H]([C@H](C)O)n3cc(C)nn3)CC2)n1	.	13	17	2	-2	9.6*
CCN(CC(=O)Nc1c(F)cccc1F)C(=O)CCc1nc2sc3c(c2c(=O)[nH]1)CCCC3	3	.	22	.	-2	3
CCC(/C=C1\Sc2ccc(OC)cc2N1CCO)=C\c1sc2ccc(OC)cc2[n+]1CCO	.	2	77*	-1	8	-14
COc1cc(/C=N/Nc2ccc(C(F)(F)F)cn2)ccc1O	-37	4	4	28*	28	4
CCOc1ccc(CCNC(=O)CN2C(=O)NC3(CCCC3)C2=O)cc1OCC	1	6	11	3	-6	2
CN(C)C/C=C/C(=O)Nc1cccc(-c2c[nH]c3ncnc(Oc4ccc(NC(=O)CC(=O)Nc5ccc(F)cc5)cc4F)c23)c1	.	2	2	62*	68*	5
Cc1ccc(CNc2nc(N)c([N+](=O)[O-])c(NCCO)n2)cc1	-39	51*	8	2	.	1
COc1ccc2ccn(S(=O)(=O)c3ccccc3)c2c1	0	0	42	0	0	-2
N#Cc1ccccc1CSc1nnc(-c2ccncc2)o1	-52*	21	6	2	26	-2

Source: PubChem (several laboratories)
